Most compounds without a hit are left out; they make up all but 4.4% or so of the library.
AHR act: AHR activators, primary screen, cell-based, luminescence, luciferase reporter, human | 320,000 tested, 2.5% active | activation, % at 5 µM | Aryl hydrocarbon receptor (Homo sapiens), P35869 | AHR-responsive luciferase reporter cells; in the data active = activation above about 47%;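 also: 0% = vehicle wells and 100% = reference agonist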
Target sequence (P35869 whole entry, looked up): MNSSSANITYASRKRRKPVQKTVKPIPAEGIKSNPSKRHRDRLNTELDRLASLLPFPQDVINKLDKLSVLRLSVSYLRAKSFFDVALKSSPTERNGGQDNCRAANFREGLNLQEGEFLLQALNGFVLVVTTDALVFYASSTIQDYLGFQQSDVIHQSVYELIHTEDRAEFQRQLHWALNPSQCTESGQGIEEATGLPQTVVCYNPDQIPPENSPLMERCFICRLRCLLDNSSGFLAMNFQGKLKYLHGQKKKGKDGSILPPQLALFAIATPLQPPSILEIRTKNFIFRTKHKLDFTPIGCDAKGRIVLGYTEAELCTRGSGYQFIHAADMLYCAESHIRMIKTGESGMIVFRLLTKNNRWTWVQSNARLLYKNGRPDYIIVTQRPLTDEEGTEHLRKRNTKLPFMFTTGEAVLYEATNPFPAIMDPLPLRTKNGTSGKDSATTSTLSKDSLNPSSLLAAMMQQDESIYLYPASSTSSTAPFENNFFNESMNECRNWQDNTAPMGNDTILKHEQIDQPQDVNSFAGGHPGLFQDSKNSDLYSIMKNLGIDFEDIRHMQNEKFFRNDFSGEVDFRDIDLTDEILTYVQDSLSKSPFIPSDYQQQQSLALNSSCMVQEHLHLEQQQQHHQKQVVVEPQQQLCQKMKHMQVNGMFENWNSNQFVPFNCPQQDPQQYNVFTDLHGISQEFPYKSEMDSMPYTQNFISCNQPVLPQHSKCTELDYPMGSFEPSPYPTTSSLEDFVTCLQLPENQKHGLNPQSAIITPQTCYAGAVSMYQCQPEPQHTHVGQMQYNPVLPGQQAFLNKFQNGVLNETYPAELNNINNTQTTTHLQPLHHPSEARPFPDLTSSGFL
MsrA inhibitor: bovine MsrA enzyme inhibitors, primary screen, biochemical, absorbance, HTS | 360,000 tested, 0.75% active | purified bovine MsrA, absorbance read-out | inhibition, % at 15.5 µM | Methionine sulfoxide reductase A (Bos taurus) | AID 651718, 2012; in the data active = inhibition above about 4.5%;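 also: 0% = vehicle wells with enzyme and 100% = reference inhibitor wells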
AI-2 QS modul: Vibrio harveyi AI-2 quorum sensing modulators, primary screen, JMH597 strain, luminescence/OD600 ratio; AID 2094, 2009; activity change, % at 7.5 µM; 300,000 tested, 0.4% active; Vibrio harveyi JMH597 AI-2 luminescence/OD600 ratio, 9 h; stronger effect = lower value; strain lacks LuxN and CqsS sensors; 0 = neutral-control median; in the data active = activity change below about -75%, passing the limit was not always enough;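 also: luminescence divided by OD600 gain over 9 h not by final OD600 alone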
Tb MetRS inh: T. brucei MetRS inhibitors, primary screen, biochemical, luminescence | methionyl-tRNA synthetase (Trypanosoma brucei brucei) | purified T. brucei MetRS, ATP depletion, Kinase-Glo luminescence | inhibition, % at 11.9 µM | 360,000 tested, 0.4% active;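 active = inhibition above a per-plate cutoff of the control wells' mean inhibition plus 3 SD, cut at about 5.5% in these data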;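 also: 0% = DMSO wells median and 100% = median of wells with control inhibitor compound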
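Test system: purified T. brucei MetRS enzyme. Also added: ATP, methionine and E. coli bulk tRNA substrates. Compound: 11.9 µM single point. Schedule: 15 min enzyme-compound preincubation, 2 h reaction, 10 min detection, 25 °C. Signal: luciferase luminescence of residual ATP, Kinase-Glo. Evaluation: percent inhibition versus plate control medians. Controls: DMSO wells, low control.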
HTR2A ag: mouse Htr2a agonists via beta-arrestin recruitment, primary screen, cell-based, luminescence. CHO-K1 mHTR2A beta-arrestin complementation; percent of 30 µM serotonin response. activation, % at 7.6 µM. 360,000 tested, 0.66% active. AID 624169, 2012;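 active = activation above a run cutoff, the mean activation of all tested compounds plus 3 SD, cut at about 14% in these data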;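 also: 0% = plate median of compound wells and 100% = 30 µM serotonin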
MsrA act: bovine MsrA enzyme activators, primary screen, biochemical, absorbance, HTS | Methionine sulfoxide reductase A (Bos taurus) | AID 602163, 2012 | purified bovine MsrA, absorbance read-out | 360,000 tested, 0.3% active | activation, % at 10.6 µM; in the data active = activation above about 7.5%;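 also: 0% = vehicle and 100% = reference activator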
AHR act cf: AHR activators, confirmation, cell-based, luminescence, luciferase reporter, human; shares compounds with AHR act; human cells, AHR-responsive luciferase reporter; activation, % at 9 µM; 2,300 tested, 87% active; in the data active = activation above about 49%;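 also: HepG2 hepatoma cells carrying a DRE-driven firefly luciferase reporter; 0% = vehicle wells and 100% = reference agonist wells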
PXR counter: human PXR activators, counter-screen for AHR activator project, cell-based, luciferase luminescence; shares compounds with AHR act; cell-based PXR reporter; activation, % at 11.6 µM; 2,300 tested, 88% active; AID 434939, 2010; in the data active = activation above about 11%;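 also: human hepatoma DPX-2 cells expressing full-length human PXR; 0% = DMSO and 100% = reference agonist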
* hit, by the source's call.

What do the screens show for `Cc1ccc(NC2CCCN(C(=O)c3cccc(-c4ncc[nH]4)c3)C2)cc1C` (stereo not drawn)?
AHR act: 5; MsrA inhibitor: -1; AI-2 QS modul: 14; Tb MetRS inh: 0; HTR2A ag: -12; MsrA act: -1

What do the screens show for `COc1ccc(NC(=O)c2nc[nH]c2C(=O)NCCCCCNC(=O)OC(C)(C)C)cc1`?
AHR act: 133*; AHR act cf: 141*; PXR counter: 30*

Results for CCCOc1ccc(C(=O)OCCN2CCCCC2)c(O)c1 ?
AHR act: 1; MsrA inhibitor: 0; AI-2 QS modul: 10; Tb MetRS inh: 0; HTR2A ag: -12; MsrA act: -3

What do the screens show for `CCN(CC)C(=O)C1=C(C)N(Cc2ccc(OC)cc2)C(=O)C(CC(=O)NCCc2ccccn2)C1` (stereo not drawn)?
MsrA inhibitor: -1; Tb MetRS inh: 0; HTR2A ag: -4; MsrA act: 2

Results for O=C(NC(C(=O)N1CCCC1C(=O)NC1CCCC1)c1ccccc1)c1cccs1 (stereo not drawn) ?
MsrA inhibitor: 1

What do the screens show for `Cc1nc2ccc(S(=O)(=O)NCC(=O)NCc3ccc(Cl)cc3)cc2s1`?
AHR act: 1; MsrA inhibitor: 0; AI-2 QS modul: 29; Tb MetRS inh: 0; HTR2A ag: 0; MsrA act: -5

How did COc1cc(C(C)=O)ccc1OCC(O)CNCC(O)c1ccccc1 (stereo not drawn) do in these assays?
AHR act: 1; MsrA inhibitor: 0; AI-2 QS modul: 16; Tb MetRS inh: 0; HTR2A ag: 1; MsrA act: -1

How did Cc1nccc(-c2ccc(-n3cnc4ccccc43)cc2)n1 do in these assays?
AHR act: 83*; MsrA inhibitor: 2; AI-2 QS modul: 13; Tb MetRS inh: -1; HTR2A ag: 1; MsrA act: -6; AHR act cf: 63*

How did CCCNCc1cc(OC)c(OCC(=O)NCCc2ccccc2)cc1Br do in these assays?
AHR act: 19; MsrA inhibitor: -2; AI-2 QS modul: 9; Tb MetRS inh: 0; HTR2A ag: -3; MsrA act: -2

What do the screens show for `O=c1c2ccccc2nc(-c2ccoc2)n1CCc1ccccc1`?
AHR act: 125*; MsrA inhibitor: 0; AI-2 QS modul: 12; Tb MetRS inh: -1; HTR2A ag: 4; MsrA act: -3; AHR act cf: 102*; PXR counter: 41*

Results for O=C(CSc1nc2ccccc2s1)NCc1ccc2c(c1)OCO2 ?
AHR act: 80*; MsrA inhibitor: -1; AI-2 QS modul: 7; Tb MetRS inh: 0; HTR2A ag: -1; MsrA act: -1; AHR act cf: 106*; PXR counter: 42*

How did CCNC(=S)N=Nc1c(O)[nH]c2ccc(C(C)C)cc12 do in these assays?
AHR act: 123*; MsrA inhibitor: 3; AI-2 QS modul: 15; Tb MetRS inh: 0; HTR2A ag: -3; MsrA act: -4; AHR act cf: 72*; PXR counter: 80*

How did Brc1cccc(CN2CCCCCCC2)c1 do in these assays?
AHR act: -2; MsrA inhibitor: -1; AI-2 QS modul: -11; Tb MetRS inh: -1; HTR2A ag: 1; MsrA act: -4

How did COc1cc(C2c3cc(O)c(OC)cc3CC(C(=O)O)C2CO)ccc1O (stereo not drawn) do in these assays?
MsrA inhibitor: 0; Tb MetRS inh: 0; HTR2A ag: 2; MsrA act: -2

What do the screens show for `CC(C)(C=O)C1=CC(=O)c2ccccc2C1=O`?
AHR act: 83*; MsrA inhibitor: -1; Tb MetRS inh: 0; HTR2A ag: -5; MsrA act: -8; AHR act cf: 112*; PXR counter: 26*

Results for CCOC(=O)C1=CN(Cc2ccco2)S(=O)(=O)N(C)C1c1ccc(F)c(Cl)c1 (stereo not drawn) ?
MsrA inhibitor: 1; Tb MetRS inh: 1; HTR2A ag: -4; MsrA act: 0

What do the screens show for `O=C(N/N=C\c1ccccc1)c1sccc1-n1cccc1`?
AHR act: 82*; MsrA inhibitor: 2; AI-2 QS modul: 10; Tb MetRS inh: -1; HTR2A ag: 3; MsrA act: -3; AHR act cf: 127*; PXR counter: 25*

How did O=C1c2ccccc2C(=O)N1CCCCN(C(=O)c1ccco1)c1ccc(Cl)cc1 do in these assays?
AHR act: -3; MsrA inhibitor: 0; AI-2 QS modul: 0; Tb MetRS inh: 0; HTR2A ag: -4; MsrA act: -1

Results for CC(=O)c1c(C)nc(-c2ccc(Cl)cc2)nc1N ?
AHR act: 92*; MsrA inhibitor: 0; AI-2 QS modul: 29; Tb MetRS inh: 0; HTR2A ag: -3; MsrA act: 1; AHR act cf: 130*; PXR counter: 33*

What do the screens show for `COc1ccc(Nc2ncnc3nc[nH]c23)cc1OC`?
AHR act: 90*; AI-2 QS modul: -28; Tb MetRS inh: -1; HTR2A ag: 6; MsrA act: -6; AHR act cf: 75*; PXR counter: 21*

Results for CCOCCc1nnc(NC(=O)CS(=O)(=O)c2ccc(C)cc2)s1 ?
AHR act: 5; MsrA inhibitor: 0; AI-2 QS modul: 13; Tb MetRS inh: 0; HTR2A ag: 5; MsrA act: 5

What do the screens show for `Cc1ccc(OC(C)C(=O)Nc2ccc3c(c2)n(C)c(=O)n3C)c(C)c1` (stereo not drawn)?
MsrA inhibitor: 1; AI-2 QS modul: 23; Tb MetRS inh: -1; HTR2A ag: -2; MsrA act: -2

Results for COc1ccc(/C=N/Nc2snc(SC)c2C#N)cc1OC ?
AHR act: 84*; MsrA inhibitor: 3; AI-2 QS modul: 6; Tb MetRS inh: 1; HTR2A ag: -6; MsrA act: -4; AHR act cf: 137*; PXR counter: 25*

High-throughput results: PubChem BioAssay, several laboratories
